Assay results as given in ChEMBL document CHEMBL4270628, “Design, synthesis, and evaluation of cystargolide-based β-lactones as potent proteasome inhibitors” (Eur J Med Chem, 2018).
Active and inactive are the calls of the source. No cut-off for these calls is given here.

Tests used:
[1] = molecular target: T1, Proteasome subunit beta type-1 (Saccharomyces cerevisiae (strain ATCC 204508 / S288c) (Baker's yeast), UniProt P38624); test: Inhibition of yeast 20S proteasome beta1 subunit using fluorescent substrate pretreated for 30 mins followed by substrate addition and measured after 60 mins by fluorescence assay
T1 sequence (P38624 whole entry): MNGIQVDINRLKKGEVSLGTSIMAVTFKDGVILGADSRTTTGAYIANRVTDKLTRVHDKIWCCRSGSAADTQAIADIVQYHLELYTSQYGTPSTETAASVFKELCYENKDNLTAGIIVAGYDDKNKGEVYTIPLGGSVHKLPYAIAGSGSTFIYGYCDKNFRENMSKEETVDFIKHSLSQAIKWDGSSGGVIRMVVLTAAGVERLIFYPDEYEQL

[2] = molecular target: T2, Proteasome subunit beta type-2 (Saccharomyces cerevisiae (strain ATCC 204508 / S288c) (Baker's yeast), UniProt P25043); test: Inhibition of yeast 20S proteasome beta2 subunit using SUC-RLR-AMC as substrate pretreated for 30 mins followed by substrate addition and measured after 60 mins by fluorescence assay
T2 sequence (P25043 whole entry): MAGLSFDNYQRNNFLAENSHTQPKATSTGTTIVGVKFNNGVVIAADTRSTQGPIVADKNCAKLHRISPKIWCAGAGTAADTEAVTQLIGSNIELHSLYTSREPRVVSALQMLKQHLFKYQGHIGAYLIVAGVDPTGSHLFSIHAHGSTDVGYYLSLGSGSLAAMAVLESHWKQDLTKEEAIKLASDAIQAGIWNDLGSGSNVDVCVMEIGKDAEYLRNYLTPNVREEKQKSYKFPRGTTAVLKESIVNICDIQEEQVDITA
In short: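 Fluorogenic substrate was then added (100 μM Suc-RLR-AMC solution for β2) and incubated 60 min at 37 °C; cleavage read at ex 360/em 480 nm. IC50 from nonlinear regression on normalized data, ±SD.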

[3] = Inhibition of yeast 20S proteasome beta5 subunit using Suc-LLVY-AMC as substrate pretreated for 30 mins followed by substrate addition and measured after 60 mins by fluorescence assay; parameters: species or system Saccharomyces cerevisiae
In short: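 Purified yeast 20S proteasome at 8 μg/mL preincubated with compound 30 min at 37 °C; then 100 μM Suc-LLVY-AMC for 60 min at 37 °C; cleaved-AMC fluorescence ex 360/em 480 nm. IC50 by nonlinear regression on normalized data, confirmed in at least technical triplicate, reported ± SD.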

MCF7 = test: Cytotoxicity against human MCF7 cells after 48 hrs by MTT assay; assay type: functional, cell-based; conditions: MCF7, 48 h
In short: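 MCF7 cells plated at 4*10⁴ cells/mL and left overnight to adhere, then exposed to a concentration series for 48 h, with DMSO vehicle, untreated cells, and 100 μM phenylarsine oxide as controls. MTT (5 mg/mL stock in PBS) was added for 2 h at 37 °C. Formazan was dissolved in DMSO and OD read at 490 nm. The best three of quadruplicate wells were used; IC50 from nonlinear regression on normalized data, ±SD.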

MDA-MB-231 = test: Cytotoxicity against human MDA-MB-231 cells after 48 hrs by MTT assay; assay type: functional, cell-based; conditions: MDA-MB-231, 48 h
In short: (§1)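 MTT viability after 48 h exposure to a concentration series; MDA-MB-231 seeded at 4*10⁴ cells/mL and adhered overnight, RPMI 8226 at 4*10⁵ cells/mL and dosed immediately. MTT (5 mg/mL in PBS) added, 2 h at 37 °C; formazan dissolved in DMSO (MDA-MB-231) or DMF/SDS pH<4 (RPMI 8226); OD 490 nm.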

RPMI-8226 = test: Cytotoxicity against human RPMI8226 cells after 48 hrs by MTT assay; assay type: functional, cell-based; conditions: RPMI-8226, 48 h; in short: as §1
[4] = molecular target: T3, Proteasome Macropain subunit MB1 (Homo sapiens) (UniProt P28074); test: Inhibition of 20S proteasome beta5 subunit in human MCF7 cells using Suc-LLVY-AMC as substrate pretreated for 1 hr followed by compound washout and cell lysis prior to substrate addition measured after 1 hr by fluorescence assay; assay type: cell-based
T3 sequence (whole entry): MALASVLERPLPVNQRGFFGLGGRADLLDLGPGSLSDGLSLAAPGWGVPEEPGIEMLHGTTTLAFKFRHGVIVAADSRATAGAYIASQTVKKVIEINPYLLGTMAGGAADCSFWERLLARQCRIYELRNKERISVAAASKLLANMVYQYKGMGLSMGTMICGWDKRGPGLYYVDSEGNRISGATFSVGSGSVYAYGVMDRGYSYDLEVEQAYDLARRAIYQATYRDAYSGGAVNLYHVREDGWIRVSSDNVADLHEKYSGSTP
In short: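 Adherent MCF7 (500,000 cells/mL, overnight, ~100% confluent) dosed 1 h at 37 °C, 5% CO₂; washed twice with PBS, lysed in HEPES/Triton buffer on ice 1 h; 15 min at 37 °C, then 100 μM Suc-LLVY-AMC 1 h at 37 °C; ex 360/em 480 nm. IC50 from best three of four biological replicates per concentration.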

[5] = n-Octanol/Tris-HCl buffer partition coefficient, log P of the compound at 0.5 mg after 2 mins by RP-HPLC method; assay type: physicochemical
[6] = Half life in human AB serum by RP-HPLC analysis; assay type: ADME, cell-free
[7] = Half life in 0.1 M TEAA buffer by RP-HPLC analysis; assay type: physicochemical
[8] = molecular target: T4, Proteasome subunit beta type-8 (Homo sapiens, UniProt P28062); test: Inhibition of human immunoproteasome beta5 subunit using Suc-LLVY-AMC as substrate pretreated for 30 mins followed by substrate addition and measured after 60 mins by fluorescence assay
T4 sequence (P28062 whole entry): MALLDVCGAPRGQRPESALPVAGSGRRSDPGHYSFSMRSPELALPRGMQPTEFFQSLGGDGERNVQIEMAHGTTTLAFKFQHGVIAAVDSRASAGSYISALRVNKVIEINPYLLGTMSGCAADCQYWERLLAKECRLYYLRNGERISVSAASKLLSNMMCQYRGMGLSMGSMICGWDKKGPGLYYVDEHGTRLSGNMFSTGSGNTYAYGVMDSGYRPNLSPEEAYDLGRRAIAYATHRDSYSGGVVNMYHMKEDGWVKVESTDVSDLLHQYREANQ

[9] = molecular target: T3, Proteasome Macropain subunit MB1 (Homo sapiens); test: Inhibition of 20S proteasome beta5 subunit in human MCF7 cells assessed as accumulation of ubiuitinated protein at 1 to 10 uM after 9.5 hrs by Western blot analysis; assay type: cell-based
Jurkat [10] = test: Induction of apoptosis in human Jurkat cells after 24 hrs by Annexin-V-FITC/propidium iodide staining based flow cytometry; assay type: functional, cell-based
Jurkat [11] = test: Cell cycle arrest in human Jurkat cells assessed as accumulation at G2/M phase at 0.1 to 1 uM after 10 hrs by Vybrant DyeCycle Orange staining based flow cytometry; assay type: functional
[12] = molecular target: T5, Proteasome Macropain subunit MB1 (Homo sapiens, UniProt P28074); test: Inhibition of 20S proteasome beta5 subunit in human Jurkat cell lysate using Suc-LLVY-AMC as substrate pretreated for 30 mins followed by substrate addition and measured after 60 mins by fluorescence assay
T5 sequence (P28074 whole entry): T3 sequence (whole entry)
In short: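 Lysate was preincubated with compound 30 min at 37 °C. 100 μM substrate solution was added: Suc-LLVY-AMC for β5, Suc-RLR-AMC for β2. IC50 by nonlinear regression, ±SD.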

[13] = molecular target: T3, Proteasome Macropain subunit MB1 (Homo sapiens); test: Binding affinity to 20S proteasome beta5 subunit in human Jurkat cell lysate assessed as decrease in protein hydrolysis at 100 uM pretreated for 30 mins followed by Suc-LLVY-AMC addition and measured after 1 hr by fluorescence assay
In short: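 Compound diluted in lysis buffer, preincubated 30 min at 37 °C. Suc-LLVY-AMC added as 100 μM solution, 60 min at 37 °C. AMC fluorescence read at ex 360/em 480 nm. Best three of quadruplicates used; IC50 by nonlinear regression, ± SD.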

SMILES	IC50 [1] [nM]	IC50 [2] [nM]	IC50 [3] [nM]	IC50 (MCF7) [nM]	IC50 (MDA-MB-231) [nM]	IC50 (RPMI-8226) [nM]	inhibition [4]	logP [5]	t1/2 [6] [min]	t1/2 [7] [min]	IC50 [8] [nM]	inhibition [9]	Activity (Jurkat [10])	Activity (Jurkat [11])	IC50 [12] [nM]	Activity [13]
CC[C@H](C)[C@@H]1C(=O)O[C@H]1C(=O)N[C@H](C(=O)N[C@@H](COCc1ccccc1)C(=O)OCc1ccccc1)C(C)C	17800	> 50000	24.5	416	74	41	Active	1.52	16.1	4.32	9.1	–	–	–	–	–
CC(C)[C@H](NC(=O)[C@@H]1OC(=O)[C@H]1C(C)C)C(=O)N[C@H](C(=O)OCc1ccccc1)C(C)C	–	–	37.2	7000	–	–	Active	–	–	–	44.7	Active	Active	Active	–	–
CC[C@H](C)[C@@H]1C(=O)O[C@H]1C(=O)N[C@H](C(=O)N[C@H](C(=O)NCc1ccccc1)C(C)C)C(C)C	1380	2920	5.4	892	885	320	–	–	–	–	–	–	–	–	3.6	–
CC(C)[C@H](NC(=O)[C@@H]1OC(=O)[C@H]1C1CCCC1)C(=O)N[C@H](C(=O)OCc1ccccc1)C(C)C	–	–	–	50600	28200	2350	inactive	–	–	–	–	–	–	–	12.9	–
CC(C)[C@H](NC(=O)[C@@H](NC(=O)[C@@H]1OC(=O)[C@H]1C(C)C)C(C)C)C(=O)O	10100	61600	–	84700	–	–	–	–	–	–	681	–	–	–	900	Active
C=CCOC(=O)[C@@H](NC(=O)[C@@H](NC(=O)[C@@H]1OC(=O)[C@H]1[C@@H](C)CC)C(C)C)C(C)C	779	> 10000	19.5	353	275	88	–	–	–	–	41.2	–	–	–	9.4	–
CC[C@H](C)[C@@H]1C(=O)O[C@H]1C(=O)N[C@H](C(=O)N[C@H](C(=O)OCc1ccccc1)C(C)C)C(C)C	–	[…]	–	1850	287	191	Active	–	–	–	–	Active	Active	Active	–	–
CC(C)C[C@H](NC(=O)[C@H](CCc1ccccc1)NC(=O)CN1CCOCC1)C(=O)N[C@@H](Cc1ccccc1)C(=O)N[C@@H](CC(C)C)C(=O)[C@@]1(C)CO1 [CARFILZOMIB]	> 1000	> 1000	–	4.1	4.4	6.7	–	–	–	–	–	–	–	–	–	–
CC[C@H](C)[C@@H]1C(=O)O[C@H]1C(=O)N[C@H](C(=O)N[C@H](C(=O)OCc1ccccc1)C(C)C)C(C)(C)C	–	–	–	2290	699	748	Active	–	–	–	–	–	–	–	22.8	–
CC[C@H](C)[C@@H]1C(=O)O[C@H]1C(=O)N[C@@H](CC(C)C)C(=O)N[C@H](C(=O)OCc1ccccc1)C(C)C	–	–	–	2460	1450	2240	Active	–	–	–	–	–	–	–	5	–
